From ChEMBL document CHEMBL1123911, “Dopamine agonists: effects of charged and uncharged analogues of dopamine” (1987) come the findings set out here.

The species named for assay [1] is Rattus norvegicus. Put plainly: Ability to inhibit the K+-induced release of [3H]acetylcholine in normal striatal slices at 30 uM. It is filed as functional. Details: scale not given: the % may be the effect or the level left. An outline of the steps:
(§1)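 Striatal slices in Krebs–Ringer bicarbonate with 0.6 mM ascorbic acid, 0.03 mM Na2EDTA and 11 mM glucose, gassed 95% O2/5% CO2, labelled 20 min with [3H]choline, then superfused at 0.5 mL/min. At 55 min, 12.5 mM K+ (Na+ lowered equimolarly) was applied for 10 min, with drug present from 10 min before. Scintillation counting gave fractional tritium release above spontaneous outflow, expressed as % of drug-free control.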

The species named for assay [2] is Rattus norvegicus. As to the kind of experiment: Ability to inhibit the K+-induced release of [3H]Acetylcholine in dopamine depleted striatal slices at 30 uM. The class given is functional. Details: scale not given: the % may be the effect or the level left. An outline of the steps:
as §1

Assay [3] is filed under the species Rattus norvegicus. As to the kind of experiment: Ability to inhibit the K+-induced release of [3H]acetylcholine in normal striatal slices at 1 uM. The class given is functional. Details: scale not given: the % may be the effect or the level left. An outline of the steps: (§2)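 Striatal slices in Krebs–Ringer bicarbonate with 0.6 mM ascorbic acid, 0.03 mM Na₂EDTA and 11 mM glucose, gassed with 95% O₂/5% CO₂. Slices were labelled 20 min with [³H]choline, then superfused at 0.5 mL/min. Drug was added 10 min before and during 12.5 mM K⁺ (Na⁺-compensated) for 10 min. K⁺-evoked fractional tritium release above baseline is given as % of drug-free control, ±SEM.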

For assay [4], the species on record is Rattus norvegicus. Put plainly: Inhibition of stimulation of [3H]- acetylcholine release in rat striatal tissue. It is filed as functional, Striatum. The method in brief: as §1
The species named for assay [5] is Rattus norvegicus. Put plainly: Ability to inhibit the K+-induced release of [3H]acetylcholine in dopamine depleted striatal slices at 0.1 uM. The class given is functional. The arrangement: scale not given: the % may be the effect or the level left. An outline of the steps:
as §2

The species entered for assay [6] is Rattus norvegicus. Put plainly: Ability to inhibit the K+-induced release of [3H]acetylcholine in normal striatal slices at 0.1 uM. Details: scale not given: the % may be the effect or the level left. The class given is functional. The method in brief:
as §2

For assay [7], the species on record is Rattus norvegicus. Put plainly: Ability to inhibit the K+-induced release of [3H]Acetylcholine in normal striatal slices at 60 uM. The class given is functional. The arrangement: scale not given: the % may be the effect or the level left. An outline of the steps:
as §2

SMILES strings stand for the structures.

On to `C[S+](C)CC(O)c1ccc(O)c(O)c1.[I-]` (stereo not given), for which the Control in assay [1] worked out at 113%.
Take `C[Se]CCc1ccc(O)c(O)c1`: in assay [1], the Control came to 95%.
As for `C[Se+](C)CCc1ccc(O)c(O)c1.[I-]`, the figures for the Control in assay [2] and in assay [1] were 47% and 57%, respectively.
For `C[S+](C)CCc1ccc(O)c(O)c1.[I-]`, the Control in assay [2] is 61%; in assay [1], 50%.
For the molecule `CS(=O)(=O)CCc1ccc(O)c(O)c1`, in assay [1], the Control turned out to be 122%.
Consider `C[N+]1(C)CCc2cccc3c2[C@H]1Cc1ccc(O)c(O)c1-3`, for which the Control in assay [3] stood at 59%.
For `CSCCc1ccc(O)c(O)c1`, the Control is listed as 100% in assay [2] and 82% in assay [1]. This molecule also showed an Inhibition in assay [4] of 18%.
With `C[S+]([O-])CCc1ccc(O)c(O)c1` (stereo not given), the Control in assay [1] is 101%.
As for `C[N+](C)(C)CCc1ccc(O)c(O)c1.[I-]`, the Control in assay [2] worked out at 53%; in assay [1] it was 52%.
Take `CN1CCc2cccc3c2[C@H]1Cc1ccc(O)c(O)c1-3` [APOMORPHINE]: the Control in assay [5] is reported as 56%; in assay [6] it was 60%.
With `NCCc1ccc(O)c(O)c1` [DOPAMINE], the Control in assay [3] worked out at 70%; in assay [1], 40%.
For `NC[C@H](O)c1ccc(O)c(O)c1` [NOREPINEPHRINE], the Control in assay [7] turned out to be 85%; in assay [1] it was 101%.
